Test results reported in ChEMBL document CHEMBL1921744, “Lipophosphonoxins: new modular molecular structures with significant antibacterial properties” (J Med Chem, 2011).
In brackets after ≈: the same amount, converted by molar mass. Activity calls are given as the source filed them. No cut-off for these calls is given here.

Key:
Bacillus subtilis [1] = assay: Antibacterial activity against Bacillus subtilis after 24 to 48 hrs by microdilution method; format: functional
Outline: (§1)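 Incubation 24/48 h at 37 °C. MIC read as the lowest concentration inhibiting growth. MBC determined by transferring 10 μL from wells onto blood agar, taken as the lowest concentration with no visible growth.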

Pseudomonas aeruginosa = assay: Antibacterial activity against Pseudomonas aeruginosa after 24 to 48 hrs by microdilution method; format: functional; outline: as §1
Escherichia coli [2] = assay: Antibacterial activity against Escherichia coli after 24 to 48 hrs by microdilution method; format: functional; outline: as §1
[3] = test system: Staphylococcus epidermidis; assay: Antibacterial activity against methicillin-resistant Staphylococcus epidermidis 8700/B after 24 to 48 hrs by microdilution method; format: functional
Outline: (§2)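 Broth microdilution MIC on clinical isolates from Teaching Hospital Olomouc, stored at −80 °C. Compounds were serially diluted in brain heart infusion broth over 200–1.56 μg/mL (sometimes extended to 0.78 μg/mL), with an inoculum of 10⁵⁻⁶ CFU/ml per well. Plates were incubated at 37 °C and read at 24/48 h. MIC was taken as the lowest concentration inhibiting growth.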

[4] = Induction of apoptosis in human Erythroid progenitor cells assessed as caspase 3/7 activation after 4 hrs by Caspase-Glo 3/7 assay
Outline: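 Cord-blood-derived human erythroid progenitor cells plated at 25000 cells/well and exposed to compound prediluted in medium. Caspase 3/7 activation read by Caspase-Glo 3/7 luminescence 4 h after addition, normalized to untreated control cells set as 100%.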

Enterococcus faecium [5] = assay: Antibacterial activity against vancomycin-resistant Enterococcus faecium VanA419/ana after 24 to 48 hrs by microdilution method; format: functional; outline: as §2
Enterococcus faecalis [6] = assay: Antibacterial activity against Enterococcus faecalis CCM 4224 after 24 to 48 hrs by microdilution method; format: functional; outline: as §1
[7] = Cytotoxicity against human Erythroid progenitor cells assessed as cell viability after 48 hrs by CellTiter-blue assay; format: cell-based
Outline: (§3)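 Normal human erythroid progenitor cells, expanded from umbilical cord blood, plated at 25000 cells/well immediately before compound addition (added as a 5× predilution in culture medium). Viability by CellTiter-Blue fluorescence 48 h after addition, normalized to untreated cells set as 100%.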

[8] = Cytotoxicity against human Erythroid progenitor cells assessed as maximum safe concentration after 48 hrs by CellTiter-blue assay; format: cell-based; details: read-out: Activity; outline: as §3
Staphylococcus aureus [9] = assay: Antibacterial activity against Staphylococcus aureus CCM 4223 after 24 to 48 hrs by microdilution method; format: functional; outline: as §1
Streptococcus agalactiae = assay: Antibacterial activity against Streptococcus agalactiae after 24 to 48 hrs by microdilution method; format: functional; outline: as §1
Staphylococcus aureus [10] = assay: Antibacterial activity against methicillin-sensitive Staphylococcus aureus ATCC 29213; format: functional; outline: as §1
Enterococcus faecium [11] = assay: Antibacterial activity against Enterococcus faecium ATCC 19434; format: functional; outline: as §1
Enterococcus faecalis [12] = assay: Antibacterial activity against vancomycin-resistant Enterococcus faecalis SR7914; format: functional
Enterococcus faecalis [13] = assay: Antibacterial activity against Enterococcus faecalis ATCC 29212; format: functional
Staphylococcus aureus [14] = assay: Antibacterial activity against methicillin-resistant Staphylococcus aureus SR3637; format: functional
Enterococcus faecium [15] = assay: Antibacterial activity against vancomycin-resistant Enterococcus faecium SR7917; format: functional
Bacillus subtilis [16] = assay: Inhibition of Bacillus subtilis RNA polymerase using [alpha-32P]-UTP at 1 mM pretreated for 5 mins measured after 15 mins by electrophoresis analysis
Outline: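 Reconstituted B. subtilis RNAP σA holoenzyme (6 nM) with supercoiled pLK7 template carrying the rrnB P1 promoter (4 ng/μL). Nucleotides: ATP/CTP/GTP 200 μM, UTP 10 μM plus 2 μM [α-³²P]-UTP. Compound at 1 mM; 5 min preincubation at 30 °C, started with RNAP, stopped after 15 min with formamide/EDTA.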

Escherichia coli [17] = assay: Antibacterial activity against permeabilized Escherichia coli DH5[alpha] assessed as cell killing at 10 uM; format: functional
Outline: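 Competent (permeabilized) E. coli DH5α cells were mixed with 5 ng pUC18 (ampR) and serially diluted compound or buffer only. Steps: 30 min on ice, heat shock at 42 °C for 90 s, 5 min on ice, then LB without antibiotic for 1 h at 37 °C with shaking. Plated on LB agarose with ampicillin 100 μg/mL overnight at 37 °C. Colonies counted against the no-compound control.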

[18] = test system: Staphylococcus haemolyticus; assay: Antibacterial activity against fluoroquinolone-resistant Staphylococcus haemolyticus 16568 after 24 to 48 hrs by microdilution method; format: functional; outline: as §2
Staphylococcus aureus [19] = assay: Antibacterial activity against methicillin-resistant Staphylococcus aureus 4591 after 24 to 48 hrs by microdilution method; format: functional; outline: as §2

## CCCCCCCCCCCCCCCCOCCCOP(=O)(CCN1C[C@@H](O)[C@H](O)C1)OC[C@H]1O[C@@H](n2ccc(N)nc2=O)[C@H](O)[C@@H]1O (stereo partly specified)
Bacillus subtilis [1]
  MIC: 3.13 µg/mL (≈ 4.35 µM)
Pseudomonas aeruginosa
  MIC: > 200 µg/mL
Escherichia coli [2]
  MIC: > 200 µg/mL
[3]
  MIC: 6.25 µg/mL (≈ 8.69 µM)
[4]
  Activity: Non-toxic
Enterococcus faecium [5]
  MIC: 6.25 µg/mL (≈ 8.69 µM)
Enterococcus faecalis [6]
  MIC: 6.25 µg/mL (≈ 8.69 µM)
[7]
  IC50: 67 µg/mL (≈ 93.2 µM)
[8]
  MNTC at 48 h: 31.2 µg/mL
Staphylococcus aureus [9]
  MIC: 25 µg/mL (≈ 34.8 µM)
Streptococcus agalactiae
  MIC: 3.13 µg/mL (≈ 4.35 µM)

## O=C(N[C@H](CO)[C@H](O)c1ccc([N+](=O)[O-])cc1)C(Cl)Cl [CHLORAMPHENICOL]
Streptococcus agalactiae
  MIC: 2 µg/mL (≈ 6.19 µM)

## CCCCCCCCCCCCCCCCOP(=O)(CCN1C[C@@H](O)[C@H](O)C1)OC[C@H]1O[C@@H](n2ccc(=O)[nH]c2=O)[C@H](O)[C@@H]1O (stereo in doubt; 12i-P1) [listing 1 of 2 here]
[4]
  Activity: Toxic

## CCCCCCCCCCCCCCC[C@H](NC[C@@H](NC(=O)N[C@H](C(=O)O)C(C)C)[C@@H]1CCNC(=N)N1)C(=O)NCCCN[C@H](C(=O)O)[C@H](O[C@@H]1O[C@H](CN)[C@@H](O)[C@H]1O)[C@H]1O[C@@H](n2ccc(=O)[nH]c2=O)[C@H](O)[C@@H]1O
Staphylococcus aureus [10]
  MIC: 2 µg/mL (≈ 1.89 µM)
Enterococcus faecium [11]
  MIC: 4 µg/mL (≈ 3.79 µM)
Enterococcus faecalis [12]
  MIC: 4 µg/mL (≈ 3.79 µM)
Enterococcus faecalis [13]
  MIC: 4 µg/mL (≈ 3.79 µM)
Staphylococcus aureus [14]
  MIC: 4 µg/mL (≈ 3.79 µM)
Enterococcus faecium [15]
  MIC: 2 µg/mL (≈ 1.89 µM)

## CN[C@H](CC(C)C)C(=O)N[C@H]1C(=O)N[C@@H](CC(N)=O)C(=O)N[C@H]2C(=O)N[C@H]3C(=O)N[C@H](C(=O)N[C@H](C(=O)O)c4cc(O)cc(O)c4-c4cc3ccc4O)[C@H](O)c3ccc(c(Cl)c3)Oc3cc2cc(c3O[C@@H]2O[C@H](CO)[C@@H](O)[C@H](O)[C@H]2O[C@H]2C[C@](C)(N)[C@H](O)[C@H](C)O2)Oc2ccc(cc2Cl)[C@H]1O [VANCOMYCIN]
Enterococcus faecalis [12]
  MIC: > 64 µg/mL
Enterococcus faecalis [13]
  MIC: 1 µg/mL (≈ 0.69 µM)
Enterococcus faecium [15]
  MIC: > 64 µg/mL

## CCCCCCCCCCCCCCC[C@@H](NC[C@@H](NC(=O)N[C@H](C(=O)O)C(C)C)[C@@H]1CCNC(=N)N1)C(=O)NCCCN[C@H](C(=O)O)[C@H](O[C@@H]1O[C@H](CN)[C@@H](O)[C@H]1O)[C@H]1O[C@@H](n2ccc(=O)[nH]c2=O)[C@H](O)[C@@H]1O
Staphylococcus aureus [10]
  MIC: 2 µg/mL (≈ 1.89 µM)
Enterococcus faecium [11]
  MIC: 0.5 µg/mL (≈ 0.473 µM)
Enterococcus faecalis [12]
  MIC: 4 µg/mL (≈ 3.79 µM)
Enterococcus faecalis [13]
  MIC: 2 µg/mL (≈ 1.89 µM)
Staphylococcus aureus [14]
  MIC: 4 µg/mL (≈ 3.79 µM)
Enterococcus faecium [15]
  MIC: 0.25 µg/mL (≈ 0.237 µM)

## CCCCCCCCCCCCCCCCOP(=O)(CCN1C[C@@H](O)[C@H](O)C1)OC[C@H]1O[C@@H](n2ccc(=O)[nH]c2=O)[C@H](O)[C@@H]1O (stereo in doubt; 12i-P1) [listing 2 of 2 here]
Bacillus subtilis [1]
  Activity: Active
Enterococcus faecalis [6]
  Activity: Active
Staphylococcus aureus [9]
  Activity: Active
Streptococcus agalactiae
  Activity: Active

## CC(C)(C)C(=O)SCCOP(=O)(CCN1C[C@@H](O)[C@H](O)C1)OC[C@H]1O[C@@H](n2ccc(=O)[nH]c2=O)[C@H](O)[C@@H]1O (stereo partly specified)
Pseudomonas aeruginosa
  MIC: > 200 µg/mL
Escherichia coli [2]
  MIC: > 200 µg/mL
[4]
  Activity: Non-toxic
[7]
  IC50: > 1000 µg/mL
[8]
  MNTC at 48 h: > 1000 µg/mL

## CCCCCCCCCCCCCCCCOCCCOP(=O)(CCN1C[C@H](O)C[C@@H](O)C1)OC[C@H]1O[C@@H](n2ccc(=O)[nH]c2=O)[C@H](O)[C@@H]1O (stereo partly specified)
Bacillus subtilis [1]
  MIC: 100 µg/mL (≈ 136 µM)
Pseudomonas aeruginosa
  MIC: > 200 µg/mL
Escherichia coli [2]
  MIC: > 200 µg/mL
[4]
  Activity: Non-toxic
Enterococcus faecalis [6]
  MIC: 200 µg/mL (≈ 273 µM)
[7]
  IC50: 53 µg/mL (≈ 72.2 µM)
[8]
  MNTC at 48 h: 31.2 µg/mL
Bacillus subtilis [16]
  inhibition: inactive
Streptococcus agalactiae
  MIC: 6.25 µg/mL (≈ 8.52 µM)

## CCCCCCCCCCCCCCCCOP(=O)(CCN1C[C@H](O)C[C@H]1CO)OC[C@H]1O[C@@H](n2ccc(=O)[nH]c2=O)[C@H](O)[C@@H]1O (stereo partly specified)
Bacillus subtilis [1]
  MIC: 3.13 µg/mL (≈ 4.63 µM)
Pseudomonas aeruginosa
  MIC: > 200 µg/mL
Escherichia coli [2]
  MIC: > 200 µg/mL
[3]
  MIC: 6.25 µg/mL (≈ 9.25 µM)
[4]
  Activity: Non-toxic
Enterococcus faecium [5]
  MIC: 6.25 µg/mL (≈ 9.25 µM)
Enterococcus faecalis [6]
  MIC: 6.25 µg/mL (≈ 9.25 µM)
[7]
  IC50: 116 µg/mL (≈ 172 µM)
[8]
  MNTC at 48 h: 62.5 µg/mL
Staphylococcus aureus [9]
  MIC: 100 µg/mL (≈ 148 µM)
Streptococcus agalactiae
  MIC: 3.13 µg/mL (≈ 4.63 µM)

## CCCCCCCCCCCCCCCCOP(=O)(CCN1C[C@@H](O)[C@H](O)C1)OC[C@H]1O[C@@H](n2ccc(=O)[nH]c2=O)[C@H](O)[C@@H]1O (mixture of isomers)
Bacillus subtilis [1]
  MIC: 3.13 µg/mL
Pseudomonas aeruginosa
  MIC: > 200 µg/mL
Escherichia coli [2]
  MIC: > 200 µg/mL
Escherichia coli [17]
  Activity: 90%
[3]
  MIC: 3.13 µg/mL
[4]
  Activity: Non-toxic
Enterococcus faecium [5]
  MIC: 3.13 µg/mL
Enterococcus faecalis [6]
  MIC: 6.25 µg/mL
[18]
  MIC: 12.5 µg/mL
[7]
  IC50: 56 µg/mL
[8]
  MNTC at 48 h: 31.2 µg/mL
Staphylococcus aureus [19]
  MIC: 12.5 µg/mL
Staphylococcus aureus [9]
  MIC: 6.25 µg/mL
Streptococcus agalactiae
  MIC: 1.56 µg/mL
